Laboratory results as given in ChEMBL document CHEMBL1155221, “Identification of novel indanylsulfonamide guanylhydrazones as potent 5-HT6 serotonin receptor antagonists” (J Med Chem, 2009).

How the values were obtained:
[1] = molecular target: T1, 5-hydroxytryptamine receptor 6 (Homo sapiens, UniProt P50406); assay: Inhibition of [3H]LSD binding to human recombinant 5HT6 receptor expressed in HEK293 cells at 100 nM after 60 mins by liquid scintillation counting; type: cell-based
Method in brief: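 Single-point competition at 100 nM test compound against [3H]-LSD on membranes from HEK-293 cells expressing recombinant human 5-HT6 receptor. Percent inhibition of radioligand binding reported.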

[2] = molecular target: T1, 5-hydroxytryptamine receptor 6; assay: Antagonist activity at human 5HT6 receptor expressed in HEK293F cells assessed as inhibition of 5-HT-stimulated cAMP production at […] after 30 mins by HTRF assay relative to (+/-)-6-chloro-N-(3-(1-methylpyrrolidin-3-yl)-1H-inden-5-yl)imidazo[2,1-b]thiazole-5-sulfonamide; type: functional, cell-based
[3] = molecular target: T2, 5-hydroxytryptamine receptor 1A (Homo sapiens, UniProt P08908); assay: Inhibition of human 5HT1A receptor
T2 sequence (P08908 whole entry): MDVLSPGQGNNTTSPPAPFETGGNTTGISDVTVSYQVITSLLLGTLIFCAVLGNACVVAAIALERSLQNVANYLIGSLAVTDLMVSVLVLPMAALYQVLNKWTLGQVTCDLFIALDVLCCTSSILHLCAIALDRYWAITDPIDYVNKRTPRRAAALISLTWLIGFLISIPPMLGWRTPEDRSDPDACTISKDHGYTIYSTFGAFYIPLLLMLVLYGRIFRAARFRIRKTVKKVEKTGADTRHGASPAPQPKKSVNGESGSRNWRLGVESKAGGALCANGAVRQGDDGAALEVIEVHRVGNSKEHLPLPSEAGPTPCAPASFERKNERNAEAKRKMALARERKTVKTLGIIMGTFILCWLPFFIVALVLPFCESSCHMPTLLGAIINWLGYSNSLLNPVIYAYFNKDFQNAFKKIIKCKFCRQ

[4] = molecular target: T1, 5-hydroxytryptamine receptor 6; assay: Displacement of [3H]LSD from human recombinant 5HT6 receptor expressed in HEK293 cells after 60 mins by liquid scintillation counting; type: cell-based
Method in brief: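 Competition binding on membranes from HEK-293 cells expressing recombinant human 5-HT6 receptor, with [3H]-LSD as radioligand. […] Values are mean ± SEM of three experiments.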

[5] = molecular target: T1, 5-hydroxytryptamine receptor 6; assay: Antagonist activity at human 5HT6 receptor expressed in HEK293F cells assessed as inhibition of 5-HT-stimulated cAMP production after 30 mins by HTRF assay; type: functional, cell-based
Method in brief: (§1)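 HEK-293F cells stably expressing human 5-HT6 receptor. Compounds were tested against 5-HT-stimulated cAMP production, with cAMP read by homogeneous time-resolved fluorescence (HTRF). Antagonism expressed as Imax and IC50. Data are mean ± SEM of three experiments.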

[6] = molecular target: T1, 5-hydroxytryptamine receptor 6; assay: Displacement of [3H]LSD from human cloned 5HT6 receptor expressed in human HeLa cells; type: cell-based
[7] = molecular target: T3, Adrenergic receptor alpha-2 (Homo sapiens, UniProt P08913+P18825+P18089); assay: Inhibition of human alpha 2 adrenoceptor
T3 sequence (P08913 whole entry): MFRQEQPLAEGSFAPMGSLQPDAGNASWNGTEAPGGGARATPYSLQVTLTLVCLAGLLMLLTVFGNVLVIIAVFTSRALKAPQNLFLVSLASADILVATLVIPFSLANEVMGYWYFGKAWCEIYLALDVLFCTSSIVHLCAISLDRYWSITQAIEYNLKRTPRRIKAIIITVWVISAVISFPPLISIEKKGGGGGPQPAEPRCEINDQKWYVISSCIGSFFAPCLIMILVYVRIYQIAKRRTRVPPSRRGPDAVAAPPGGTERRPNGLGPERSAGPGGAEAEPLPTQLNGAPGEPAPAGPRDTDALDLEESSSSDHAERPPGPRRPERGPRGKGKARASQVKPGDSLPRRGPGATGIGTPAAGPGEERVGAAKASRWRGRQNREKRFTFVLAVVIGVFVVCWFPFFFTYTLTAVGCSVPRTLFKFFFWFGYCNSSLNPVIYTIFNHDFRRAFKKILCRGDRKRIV
T3 sequence (P18825 whole entry): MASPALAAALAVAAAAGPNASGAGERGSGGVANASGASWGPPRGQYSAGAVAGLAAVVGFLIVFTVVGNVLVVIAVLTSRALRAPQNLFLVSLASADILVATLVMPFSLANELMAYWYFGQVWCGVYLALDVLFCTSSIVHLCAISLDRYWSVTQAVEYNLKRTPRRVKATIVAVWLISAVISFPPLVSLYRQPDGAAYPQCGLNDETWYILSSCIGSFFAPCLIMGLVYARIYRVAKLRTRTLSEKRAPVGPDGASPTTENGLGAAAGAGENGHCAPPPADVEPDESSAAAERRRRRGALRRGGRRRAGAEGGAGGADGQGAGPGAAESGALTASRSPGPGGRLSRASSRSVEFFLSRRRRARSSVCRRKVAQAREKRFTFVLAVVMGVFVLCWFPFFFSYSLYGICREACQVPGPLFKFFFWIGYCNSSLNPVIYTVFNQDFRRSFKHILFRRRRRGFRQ
T3 sequence (P18089 whole entry): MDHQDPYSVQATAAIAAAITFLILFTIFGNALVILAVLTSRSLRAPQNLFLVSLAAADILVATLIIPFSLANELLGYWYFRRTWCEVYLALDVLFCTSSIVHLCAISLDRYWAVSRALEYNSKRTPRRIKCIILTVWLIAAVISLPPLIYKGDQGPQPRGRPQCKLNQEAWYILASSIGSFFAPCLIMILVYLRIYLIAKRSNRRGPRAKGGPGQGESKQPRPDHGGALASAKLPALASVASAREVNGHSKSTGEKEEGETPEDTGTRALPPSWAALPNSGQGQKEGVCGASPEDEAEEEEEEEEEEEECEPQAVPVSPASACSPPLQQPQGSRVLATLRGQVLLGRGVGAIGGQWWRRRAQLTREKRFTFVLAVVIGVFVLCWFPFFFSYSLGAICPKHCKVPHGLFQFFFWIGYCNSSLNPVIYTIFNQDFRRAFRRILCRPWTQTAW

[8] = molecular target: Sodium-dependent serotonin transporter (Homo sapiens, UniProt P31645); assay: Inhibition of human SERT
Sequence of Sodium-dependent serotonin transporter (P31645 whole entry): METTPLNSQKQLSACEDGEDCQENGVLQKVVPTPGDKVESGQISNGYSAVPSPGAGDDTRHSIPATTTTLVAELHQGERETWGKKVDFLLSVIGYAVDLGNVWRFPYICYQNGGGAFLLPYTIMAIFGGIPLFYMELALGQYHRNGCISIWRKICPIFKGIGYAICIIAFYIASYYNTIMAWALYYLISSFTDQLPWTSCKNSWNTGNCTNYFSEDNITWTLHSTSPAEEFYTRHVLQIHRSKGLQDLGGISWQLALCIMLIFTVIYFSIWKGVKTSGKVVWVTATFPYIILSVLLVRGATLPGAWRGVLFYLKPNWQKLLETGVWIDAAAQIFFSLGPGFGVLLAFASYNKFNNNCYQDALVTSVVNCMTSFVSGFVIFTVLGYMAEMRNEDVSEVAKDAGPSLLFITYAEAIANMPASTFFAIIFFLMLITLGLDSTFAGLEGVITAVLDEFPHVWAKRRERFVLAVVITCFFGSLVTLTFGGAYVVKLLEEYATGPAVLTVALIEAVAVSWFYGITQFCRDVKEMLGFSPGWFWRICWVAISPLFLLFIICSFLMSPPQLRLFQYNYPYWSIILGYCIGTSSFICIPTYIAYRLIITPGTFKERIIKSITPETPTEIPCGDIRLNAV

[9] = molecular target: T4, Adrenergic receptor alpha-1 (Rattus norvegicus, UniProt P15823+P23944+P43140); assay: Inhibition of rat alpha 1 adrenoceptor
T4 sequence (P15823 whole entry): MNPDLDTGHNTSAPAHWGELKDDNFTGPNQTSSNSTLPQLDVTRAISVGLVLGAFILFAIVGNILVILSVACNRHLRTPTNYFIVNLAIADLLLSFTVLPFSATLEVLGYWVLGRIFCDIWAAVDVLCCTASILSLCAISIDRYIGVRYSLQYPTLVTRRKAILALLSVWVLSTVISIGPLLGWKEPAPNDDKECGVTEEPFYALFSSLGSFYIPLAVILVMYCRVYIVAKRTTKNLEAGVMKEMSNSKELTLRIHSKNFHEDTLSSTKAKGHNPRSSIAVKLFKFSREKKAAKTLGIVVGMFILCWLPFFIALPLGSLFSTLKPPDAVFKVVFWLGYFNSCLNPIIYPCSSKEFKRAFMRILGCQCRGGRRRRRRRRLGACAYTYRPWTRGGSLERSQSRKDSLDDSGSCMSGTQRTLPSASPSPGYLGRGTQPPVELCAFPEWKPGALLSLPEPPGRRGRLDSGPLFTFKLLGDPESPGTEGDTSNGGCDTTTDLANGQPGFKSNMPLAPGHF
T4 sequence (P23944 whole entry): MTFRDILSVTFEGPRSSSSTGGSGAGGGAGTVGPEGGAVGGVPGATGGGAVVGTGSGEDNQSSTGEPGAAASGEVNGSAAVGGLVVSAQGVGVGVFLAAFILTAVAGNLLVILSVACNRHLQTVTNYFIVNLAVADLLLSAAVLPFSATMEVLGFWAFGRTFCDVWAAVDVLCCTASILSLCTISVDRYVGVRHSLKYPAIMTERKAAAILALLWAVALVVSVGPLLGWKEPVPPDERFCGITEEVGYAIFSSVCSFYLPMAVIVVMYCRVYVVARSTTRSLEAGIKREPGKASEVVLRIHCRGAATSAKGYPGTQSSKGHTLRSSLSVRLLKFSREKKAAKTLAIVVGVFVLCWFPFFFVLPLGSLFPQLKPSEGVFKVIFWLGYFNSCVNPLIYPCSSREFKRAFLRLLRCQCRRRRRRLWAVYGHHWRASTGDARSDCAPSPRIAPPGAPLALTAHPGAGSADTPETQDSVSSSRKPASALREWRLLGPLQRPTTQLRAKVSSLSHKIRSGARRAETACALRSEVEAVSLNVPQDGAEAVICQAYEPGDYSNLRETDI
T4 sequence (P43140 whole entry): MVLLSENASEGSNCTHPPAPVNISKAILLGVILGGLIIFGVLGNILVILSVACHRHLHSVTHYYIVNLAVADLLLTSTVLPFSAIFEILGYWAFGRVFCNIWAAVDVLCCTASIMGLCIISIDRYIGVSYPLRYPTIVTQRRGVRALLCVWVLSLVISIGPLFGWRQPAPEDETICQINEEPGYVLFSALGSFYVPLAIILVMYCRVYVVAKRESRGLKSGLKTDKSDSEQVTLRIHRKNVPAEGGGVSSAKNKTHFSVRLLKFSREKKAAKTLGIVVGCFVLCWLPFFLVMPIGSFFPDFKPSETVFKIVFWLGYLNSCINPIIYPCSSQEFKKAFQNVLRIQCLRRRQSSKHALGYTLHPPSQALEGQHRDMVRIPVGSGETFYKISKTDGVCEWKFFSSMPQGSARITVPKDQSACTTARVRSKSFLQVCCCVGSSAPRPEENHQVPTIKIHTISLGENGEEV

[10] = molecular target: T5, 5-hydroxytryptamine receptor 2C (Homo sapiens, UniProt P28335); assay: Inhibition of human 5HT2C receptor
T5 sequence (P28335 whole entry): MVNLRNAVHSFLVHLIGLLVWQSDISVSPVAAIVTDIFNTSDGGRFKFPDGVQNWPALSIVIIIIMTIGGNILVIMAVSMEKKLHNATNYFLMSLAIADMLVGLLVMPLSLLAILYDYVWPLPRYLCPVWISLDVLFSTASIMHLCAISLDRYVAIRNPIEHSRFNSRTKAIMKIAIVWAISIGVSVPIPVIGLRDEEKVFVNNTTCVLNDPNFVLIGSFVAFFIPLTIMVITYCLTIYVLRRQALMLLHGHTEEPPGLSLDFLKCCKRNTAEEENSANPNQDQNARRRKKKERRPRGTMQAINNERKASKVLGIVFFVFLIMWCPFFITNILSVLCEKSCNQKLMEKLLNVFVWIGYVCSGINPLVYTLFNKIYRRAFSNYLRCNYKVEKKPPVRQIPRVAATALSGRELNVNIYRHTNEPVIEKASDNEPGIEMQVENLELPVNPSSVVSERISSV

[11] = molecular target: T1, 5-hydroxytryptamine receptor 6; assay: Antagonist activity at human 5HT6 receptor expressed in HEK293F cells assessed as inhibition of 5-HT-stimulated cAMP production at […] after 30 mins by HTRF assay; type: functional, cell-based; method in brief: as §1

T1 sequence (P50406 whole entry): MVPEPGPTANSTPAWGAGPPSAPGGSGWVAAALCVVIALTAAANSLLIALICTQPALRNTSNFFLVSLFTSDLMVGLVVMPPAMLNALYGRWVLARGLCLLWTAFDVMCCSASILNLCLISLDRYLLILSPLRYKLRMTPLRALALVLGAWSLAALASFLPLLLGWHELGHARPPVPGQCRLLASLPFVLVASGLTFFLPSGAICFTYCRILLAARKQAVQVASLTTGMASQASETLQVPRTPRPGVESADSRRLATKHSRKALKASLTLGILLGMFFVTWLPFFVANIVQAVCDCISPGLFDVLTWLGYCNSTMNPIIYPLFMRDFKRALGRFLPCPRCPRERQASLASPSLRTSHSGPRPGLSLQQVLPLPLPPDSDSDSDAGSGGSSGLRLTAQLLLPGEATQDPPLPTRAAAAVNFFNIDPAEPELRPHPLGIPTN

inhibition [1] [%] | Imax [2] [%] | IC50 [3] [nM] | Ki [4] [nM] | IC50 [5] [nM] | Ki [6] [nM] | IC50 [7] | IC50 [8] [nM] | IC50 [9] [nM] | IC50 [10] [nM] | Imax [11] [%] | SMILES
2 | – | – | – | – | – | – | – | – | – | – | N=C(N)N/N=C1\CCc2c(NS(=O)(=O)c3c(Cl)nc4sccn34)cccc21
> 80 | 187 | > 1000 | 26 | 581 | – | – | – | – | – | – | CN1CCOc2ccc(S(=O)(=O)Nc3ccc4c(c3)/C(=N/NC(=N)N)CC4)cc21
– | – | – | – | – | ≤ 8 | – | – | – | – | – | C/C(=N\NC(=N)N)c1cn(S(=O)(=O)c2c(Cl)nc3sccn23)c2ccccc12
> 80 | 102 | > 1000 | 4.1 | 54 | – | > 1000 nM | – | – | – | – | CN(c1ccc2c(c1)/C(=N/NC(=N)N)CC2)S(=O)(=O)c1c(Cl)nc2sccn12.Cl
> 80 | 173 | > 10000 | 2.6 | 47 | – | > 1000 nM | – | – | – | – | Cl.N=C(N)N/N=C1\CCc2cc(NS(=O)(=O)c3c(Cl)nc4sccn34)ccc21
> 80 | 173 | – | 2.2 | 176 | – | > 1 ×10⁴ nM | > 10000 | > 1000 | > 10000 | – | O=S(=O)(Nc1ccc2c(c1)/C(=N/NC1=NCCN1)CC2)c1c(Cl)nc2sccn12
> 80 | – | – | 70 | – | – | – | – | – | – | – | CN1CCOc2ccc(S(=O)(=O)Nc3ccc4c(c3)/C(=N\NC3=NCCN3)CC4)cc21
77 | – | – | – | – | – | – | – | – | – | – | CC1(C)C/C(=N\NC2=NCCN2)c2cc(NS(=O)(=O)c3c(Cl)nc4sccn34)ccc21
– | – | – | – | – | 1 | – | – | – | – | – | COc1ccc(S(=O)(=O)Nc2ccc3[nH]cc(/C(C)=N/NC(=N)N)c3c2)cc1
> 80 | 157 | > 1000 | 1.6 | 58 | – | > 1000 nM | > 1000 | > 1000 | > 1000 | – | CC1Cc2ccc(NS(=O)(=O)c3c(Cl)nc4sccn34)cc2/C1=N/NC(=N)N.Cl (racemic)
> 80 | 127 | > 10000 | 1.2 | 96 | – | > 1 ×10⁴ nM | > 10000 | > 1000 | > 10000 | – | Cl.N=C(N)N/N=C1\CCc2ccc(NS(=O)(=O)c3c(Cl)nc4sccn34)cc21
– | – | – | – | – | ≤ 8 | – | – | – | – | – | C/C(=N\NC(=N)N)c1cn(S(=O)(=O)c2ccc(N)cc2)c2ccccc12
> 80 | – | – | 3 | 1580 | – | – | – | – | – | 100 | CN1CCC(C2=CCc3ccc(NS(=O)(=O)c4c(Cl)nc5sccn45)cc32)C1 (stereo not drawn)
> 80 | 146 | > 1000 | 5.2 | 238 | – | > 1 ×10⁴ nM | > 10000 | – | > 1000 | – | CC1(C)C/C(=N\NC(=N)N)c2cc(NS(=O)(=O)c3c(Cl)nc4sccn34)ccc21.Cl
> 80 | 127 | > 1000 | 62 | 53 | – | > 1000 nM | – | – | – | – | Cl.N=C(N)N/N=C1\CCc2ccc(NS(=O)(=O)c3ccc4ccccc4c3)cc21
